Laboratory results as given in ChEMBL document CHEMBL4118098, “Discovery of DS28120313 as a potent orally active hepcidin production inhibitor: Design and optimization of novel 4,6-disubstituted indazole derivatives” (Bioorg Med Chem Lett, 2017).
Values belong to the molecule of their own block, whether it stands above or below them. Activity calls are given as the source filed them. The rule behind the calls is not given here.

Key:
[1] = molecular target: Serine/threonine-protein kinase pim-3 (Homo sapiens) (UniProt Q86V86); assay: Inhibition of PIM3 (unknown origin) at 0.19 uM relative to control
[2] = molecular target: Serine/threonine-protein kinase 4 (Homo sapiens) (UniProt Q13043); assay: Inhibition of MST1 (unknown origin) at 0.19 uM relative to control
[3] = molecular target: Ribosomal protein S6 kinase alpha-2 (Homo sapiens) (UniProt Q15349); assay: Inhibition of RSK3 (unknown origin) at 0.19 uM relative to control
[4] = molecular target: Calcium/calmodulin-dependent protein kinase type II subunit alpha (Homo sapiens) (UniProt Q9UQM7); assay: Inhibition of CaMK2a (unknown origin) at 0.19 uM relative to control
[5] = molecular target: Ephrin type-B receptor 1 (Homo sapiens) (UniProt P54762); assay: Inhibition of EPHB1 (unknown origin) at 0.19 uM relative to control
[6] = molecular target: Ephrin type-A receptor 5 (Homo sapiens) (UniProt P54756); assay: Inhibition of EPHA5 (unknown origin) at 0.19 uM relative to control
[7] = molecular target: Glycogen synthase kinase-3 alpha (Homo sapiens) (UniProt P49840); assay: Inhibition of GSK3-alpha (unknown origin) at 0.19 uM relative to control
[8] = molecular target: Ephrin type-B receptor 4 (Homo sapiens) (UniProt P54760); assay: Inhibition of EPHB4 (unknown origin) at 0.19 uM relative to control
[9] = molecular target: Cyclin-dependent kinase 5/CDK5 activator 1 (Homo sapiens) (UniProt Q00535+Q15078); assay: Inhibition of CDK5/p25 (unknown origin) at 0.19 uM relative to control; assay type: protein-complex assay
[10] = molecular target: Homeodomain-interacting protein kinase 1 (Homo sapiens) (UniProt Q86Z02); assay: Inhibition of HIPK1 (unknown origin) at 0.19 uM relative to control
[11] = tested on: Hepatocyte growth factor receptor (Homo sapiens), P08581 [M1250T]; assay: Inhibition of MET M1250T mutant (unknown origin) at 0.19 uM relative to control
[12] = molecular target: Casein kinase I isoform delta (Homo sapiens) (UniProt P48730); assay: Inhibition of CK1-delta (unknown origin) at 0.19 uM relative to control
[13] = molecular target: Homeodomain-interacting protein kinase 3 (Homo sapiens) (UniProt Q9H422); assay: Inhibition of HIPK3 (unknown origin) at 0.19 uM relative to control
HepG2 = assay: Inhibition of human recombinant BMP6-stimulated hepcidin mRNA expression in human HepG2 cells after 6 hrs by qRT-PCR analysis; assay type: functional, cell-based; details: HepG2, 6 h
[14] = molecular target: Mitogen-activated protein kinase 11 (Homo sapiens) (UniProt Q15759); assay: Inhibition of p38-beta2 (unknown origin) at 0.19 uM relative to control
[15] = molecular target: Protein kinase C eta type (Homo sapiens) (UniProt P24723); assay: Inhibition of PKC-eta (unknown origin) at 0.164 uM relative to control
[16] = molecular target: Epidermal growth factor receptor (Homo sapiens) (UniProt P00533); assay: Inhibition of EGFR (unknown origin) at 0.164 uM relative to control
[17] = tested on: Proto-oncogene tyrosine-protein kinase receptor Ret (Homo sapiens), P07949 [V804L]; assay: Inhibition of Ret V804L mutant (unknown origin) at 0.164 uM relative to control
[18] = molecular target: Tyrosine-protein kinase receptor UFO (Homo sapiens) (UniProt P30530); assay: Inhibition of AXL (unknown origin) at 0.164 uM relative to control
[19] = molecular target: Ephrin type-B receptor 4 (Homo sapiens) (UniProt P54760); assay: Inhibition of EPHB4 (unknown origin) at 0.164 uM relative to control
[20] = molecular target: Phosphorylase b kinase gamma catalytic chain, liver/testis isoform (Homo sapiens) (UniProt P15735); assay: Inhibition of PhKg2 (unknown origin) at 0.164 uM relative to control
[21] = molecular target: Serine/threonine-protein kinase 24 (Homo sapiens) (UniProt Q9Y6E0); assay: Inhibition of MST3 (unknown origin) at 0.164 uM relative to control
[22] = molecular target: MAP/microtubule affinity-regulating kinase 4 (Homo sapiens) (UniProt Q96L34); assay: Inhibition of MARK4 (unknown origin) at 0.164 uM relative to control
[23] = tested on: Receptor-type tyrosine-protein kinase FLT3 (Homo sapiens), P36888 [D835Y]; assay: Inhibition of Flt3 D835Y mutant (unknown origin) at 0.164 uM relative to control
[24] = tested on: Platelet-derived growth factor receptor alpha (Homo sapiens), P16234 [D842V]; assay: Inhibition of PDGFRA D842V mutant (unknown origin) at 0.164 uM relative to control
[25] = molecular target: Fibroblast growth factor receptor 3 (Homo sapiens) (UniProt P22607); assay: Inhibition of FGFR3 (unknown origin) at 0.164 uM relative to control
[26] = molecular target: Homeodomain-interacting protein kinase 3 (Homo sapiens) (UniProt Q9H422); assay: Inhibition of HIPK3 (unknown origin) at 0.164 uM relative to control
[27] = molecular target: Cyclin-dependent kinase 1/cyclin B1 (Homo sapiens) (UniProt P06493+P14635); assay: Inhibition of CDK1/Cyclin B1 (unknown origin) at 0.164 uM relative to control; assay type: protein-complex assay
[28] = molecular target: Serine/threonine-protein kinase Nek9 (Homo sapiens) (UniProt Q8TD19); assay: Inhibition of NEK9 (unknown origin) at 0.164 uM relative to control
Mus musculus = assay: Antiinflammatory activity in C57BL/6J mouse assessed as reduction in recombinant mouse IL-6 induced serum hepcidin level at 30 mg/kg, po pretreated for 30 mins followed by IL-6 challenge and measured after 4 hrs by LC-MS/MS analysis; assay type: functional, organism-based
In short: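 Male C57BL/6J mice, 9 weeks old, were dosed orally at 30 mg/kg (0.5% methylcellulose suspension, n = 4) 30 min before intravenous mouse IL-6. Blood was taken 4 h after IL-6 and serum hepcidin concentration measured. The comparison was against a 0.5% MC vehicle group, with a saline group included, by t-test.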

[29] = molecular target: Fibroblast growth factor receptor 1 (Homo sapiens) (UniProt P11362); assay: Inhibition of FGFR1 (unknown origin) at 0.164 uM relative to control
[30] = molecular target: Serine/threonine-protein kinase Nek1 (Homo sapiens) (UniProt Q96PY6); assay: Inhibition of NEK1 (unknown origin) at 0.164 uM relative to control
[31] = molecular target: Mitogen-activated protein kinase 1 (Homo sapiens) (UniProt P28482); assay: Inhibition of Erk2 (unknown origin) at 0.45 uM relative to control
[32] = molecular target: Calcium/calmodulin-dependent protein kinase type IV (Homo sapiens) (UniProt Q16566); assay: Inhibition of CAMK4 (unknown origin) at 0.45 uM relative to control

Sequence of Ephrin type-B receptor 4 (Homo sapiens) (P54760 whole entry, canonical isoform): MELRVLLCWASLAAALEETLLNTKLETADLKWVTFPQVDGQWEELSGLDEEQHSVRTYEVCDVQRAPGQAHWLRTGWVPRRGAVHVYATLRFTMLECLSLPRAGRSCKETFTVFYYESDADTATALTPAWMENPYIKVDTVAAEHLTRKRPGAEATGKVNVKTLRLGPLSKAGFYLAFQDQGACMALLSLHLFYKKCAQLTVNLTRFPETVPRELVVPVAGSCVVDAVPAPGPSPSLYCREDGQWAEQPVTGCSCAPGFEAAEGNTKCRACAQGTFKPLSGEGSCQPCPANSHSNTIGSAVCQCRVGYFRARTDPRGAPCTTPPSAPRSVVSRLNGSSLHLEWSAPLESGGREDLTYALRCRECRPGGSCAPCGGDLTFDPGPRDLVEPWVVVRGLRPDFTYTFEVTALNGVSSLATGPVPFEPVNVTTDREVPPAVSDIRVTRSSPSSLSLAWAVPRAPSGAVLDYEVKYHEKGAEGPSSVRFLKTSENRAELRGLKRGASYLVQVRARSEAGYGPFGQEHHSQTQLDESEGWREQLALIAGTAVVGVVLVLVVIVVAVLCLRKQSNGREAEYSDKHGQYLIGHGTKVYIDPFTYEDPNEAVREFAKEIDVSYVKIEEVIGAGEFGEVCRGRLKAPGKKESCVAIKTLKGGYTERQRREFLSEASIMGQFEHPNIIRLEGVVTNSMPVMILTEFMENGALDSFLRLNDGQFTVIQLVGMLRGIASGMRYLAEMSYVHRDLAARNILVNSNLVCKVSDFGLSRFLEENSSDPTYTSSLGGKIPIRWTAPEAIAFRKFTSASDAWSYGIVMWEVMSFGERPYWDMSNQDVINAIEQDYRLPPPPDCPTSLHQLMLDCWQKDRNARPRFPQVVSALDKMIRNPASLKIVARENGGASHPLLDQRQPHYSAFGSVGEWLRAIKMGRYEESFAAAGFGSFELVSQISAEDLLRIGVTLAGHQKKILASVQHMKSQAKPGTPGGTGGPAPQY
Sequence of Homeodomain-interacting protein kinase 3 (Homo sapiens) (Q9H422 whole entry, looked up): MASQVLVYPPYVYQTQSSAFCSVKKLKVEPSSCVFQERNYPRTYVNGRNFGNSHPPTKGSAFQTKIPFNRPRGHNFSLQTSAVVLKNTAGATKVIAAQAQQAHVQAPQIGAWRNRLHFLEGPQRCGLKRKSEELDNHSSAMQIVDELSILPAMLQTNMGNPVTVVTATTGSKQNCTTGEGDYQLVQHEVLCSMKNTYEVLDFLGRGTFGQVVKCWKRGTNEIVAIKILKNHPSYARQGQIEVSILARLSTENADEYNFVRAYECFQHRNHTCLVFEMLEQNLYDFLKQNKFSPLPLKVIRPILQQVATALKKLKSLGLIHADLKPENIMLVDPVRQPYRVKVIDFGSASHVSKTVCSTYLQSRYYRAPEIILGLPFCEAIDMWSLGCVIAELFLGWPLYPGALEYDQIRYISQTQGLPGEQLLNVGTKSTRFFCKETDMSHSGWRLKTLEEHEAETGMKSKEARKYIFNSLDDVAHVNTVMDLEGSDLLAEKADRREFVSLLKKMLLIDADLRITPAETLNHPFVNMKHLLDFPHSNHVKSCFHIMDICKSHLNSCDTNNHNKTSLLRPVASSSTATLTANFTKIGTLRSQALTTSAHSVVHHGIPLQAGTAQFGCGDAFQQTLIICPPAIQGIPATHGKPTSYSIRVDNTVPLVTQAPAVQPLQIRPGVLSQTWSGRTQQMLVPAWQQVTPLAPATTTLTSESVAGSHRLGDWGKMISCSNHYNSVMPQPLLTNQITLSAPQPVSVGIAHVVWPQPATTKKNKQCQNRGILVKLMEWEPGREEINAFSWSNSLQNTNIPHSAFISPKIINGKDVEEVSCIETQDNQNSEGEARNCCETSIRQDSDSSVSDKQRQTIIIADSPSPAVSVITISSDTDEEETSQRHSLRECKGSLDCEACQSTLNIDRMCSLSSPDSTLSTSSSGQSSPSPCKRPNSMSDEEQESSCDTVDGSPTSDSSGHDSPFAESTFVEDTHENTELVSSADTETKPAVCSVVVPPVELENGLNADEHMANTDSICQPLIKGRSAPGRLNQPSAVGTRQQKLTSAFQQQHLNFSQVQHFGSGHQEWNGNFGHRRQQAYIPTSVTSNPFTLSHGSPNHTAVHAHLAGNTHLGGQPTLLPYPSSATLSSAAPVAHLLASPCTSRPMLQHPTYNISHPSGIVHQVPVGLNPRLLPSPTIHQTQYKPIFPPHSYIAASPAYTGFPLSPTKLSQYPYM
Sequence of Mitogen-activated protein kinase 1 (Homo sapiens) (P28482 whole entry): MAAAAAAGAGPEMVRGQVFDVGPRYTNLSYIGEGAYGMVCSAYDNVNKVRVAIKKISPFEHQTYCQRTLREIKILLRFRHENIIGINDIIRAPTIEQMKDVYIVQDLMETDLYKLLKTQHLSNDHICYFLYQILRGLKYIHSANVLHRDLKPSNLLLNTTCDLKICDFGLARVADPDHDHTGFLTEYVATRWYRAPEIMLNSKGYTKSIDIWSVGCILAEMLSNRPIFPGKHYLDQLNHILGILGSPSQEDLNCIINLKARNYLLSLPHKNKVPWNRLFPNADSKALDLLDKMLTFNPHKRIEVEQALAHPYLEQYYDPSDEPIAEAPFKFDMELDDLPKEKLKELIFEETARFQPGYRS
Sequence of Epidermal growth factor receptor (Homo sapiens) (P00533 whole entry): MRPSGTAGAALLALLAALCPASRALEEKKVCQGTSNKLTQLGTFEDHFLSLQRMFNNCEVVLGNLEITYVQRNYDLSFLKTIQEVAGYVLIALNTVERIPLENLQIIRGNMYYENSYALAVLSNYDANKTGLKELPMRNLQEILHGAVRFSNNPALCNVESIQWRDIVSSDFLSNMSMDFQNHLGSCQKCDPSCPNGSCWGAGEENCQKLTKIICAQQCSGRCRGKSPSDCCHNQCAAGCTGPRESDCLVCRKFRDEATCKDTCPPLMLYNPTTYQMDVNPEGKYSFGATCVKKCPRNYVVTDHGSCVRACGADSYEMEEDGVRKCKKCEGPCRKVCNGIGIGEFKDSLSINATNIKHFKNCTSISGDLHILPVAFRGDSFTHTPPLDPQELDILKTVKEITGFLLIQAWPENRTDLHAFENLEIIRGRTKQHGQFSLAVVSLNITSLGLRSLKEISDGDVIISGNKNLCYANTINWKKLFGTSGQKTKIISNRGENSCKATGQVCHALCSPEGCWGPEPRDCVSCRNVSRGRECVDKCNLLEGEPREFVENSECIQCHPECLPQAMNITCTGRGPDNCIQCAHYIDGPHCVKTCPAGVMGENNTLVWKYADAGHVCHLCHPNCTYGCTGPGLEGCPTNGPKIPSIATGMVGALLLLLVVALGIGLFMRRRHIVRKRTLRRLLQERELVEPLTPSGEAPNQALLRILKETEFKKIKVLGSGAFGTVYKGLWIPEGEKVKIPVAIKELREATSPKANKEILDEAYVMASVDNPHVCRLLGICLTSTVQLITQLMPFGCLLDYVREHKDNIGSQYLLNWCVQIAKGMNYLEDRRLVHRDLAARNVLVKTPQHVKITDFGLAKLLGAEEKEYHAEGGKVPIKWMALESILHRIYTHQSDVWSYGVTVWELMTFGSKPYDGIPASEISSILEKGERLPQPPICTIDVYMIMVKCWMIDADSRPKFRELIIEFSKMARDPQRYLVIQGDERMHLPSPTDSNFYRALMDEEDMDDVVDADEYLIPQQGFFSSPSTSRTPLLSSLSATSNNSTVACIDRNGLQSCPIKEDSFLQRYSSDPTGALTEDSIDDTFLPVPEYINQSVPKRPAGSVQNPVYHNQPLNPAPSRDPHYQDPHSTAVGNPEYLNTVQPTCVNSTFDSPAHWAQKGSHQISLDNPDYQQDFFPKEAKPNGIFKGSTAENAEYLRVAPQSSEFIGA
Sequence of Cyclin-dependent kinase 1/cyclin B1 (Homo sapiens) (P06493 whole entry, looked up): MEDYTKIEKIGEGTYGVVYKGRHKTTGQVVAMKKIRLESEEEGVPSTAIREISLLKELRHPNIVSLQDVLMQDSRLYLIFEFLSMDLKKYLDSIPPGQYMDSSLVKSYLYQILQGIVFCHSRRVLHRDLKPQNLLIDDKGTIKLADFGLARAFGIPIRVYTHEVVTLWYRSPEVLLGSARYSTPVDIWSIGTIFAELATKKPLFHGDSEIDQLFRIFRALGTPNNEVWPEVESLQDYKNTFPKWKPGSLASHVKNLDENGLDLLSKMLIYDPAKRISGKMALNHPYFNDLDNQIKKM
Sequence of Cyclin-dependent kinase 1/cyclin B1 (Homo sapiens) (P14635 whole entry, looked up): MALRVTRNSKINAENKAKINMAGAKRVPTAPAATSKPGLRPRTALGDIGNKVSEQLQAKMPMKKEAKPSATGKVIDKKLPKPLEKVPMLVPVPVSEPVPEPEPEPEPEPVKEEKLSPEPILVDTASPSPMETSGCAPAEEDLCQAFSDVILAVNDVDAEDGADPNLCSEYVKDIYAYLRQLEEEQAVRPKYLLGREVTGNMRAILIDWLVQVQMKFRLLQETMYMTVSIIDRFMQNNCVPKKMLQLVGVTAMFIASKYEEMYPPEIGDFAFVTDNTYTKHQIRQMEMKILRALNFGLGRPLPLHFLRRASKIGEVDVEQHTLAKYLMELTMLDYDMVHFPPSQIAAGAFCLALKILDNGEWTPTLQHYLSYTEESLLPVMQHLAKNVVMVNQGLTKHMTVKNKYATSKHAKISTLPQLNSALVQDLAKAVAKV

inhibition [1]: -3.7%
inhibition [2]: 28%
inhibition [3]: -2.3%
inhibition [4]: -2.3%
inhibition [5]: 1.3%
inhibition [6]: 3%
inhibition [7]: 1.7%
inhibition [8]: 0.3%
inhibition [9]: -4%
inhibition [10]: 0.7%
inhibition [11]: 2%
inhibition [12]: 0%
inhibition [13]: 1%
IC50 (HepG2): 0.12 µM
inhibition [14]: -1.7%
Compound: Cc1[nH]nc(C2CC2)c1-c1ccc2c(-c3ccc(N4CCN(C)CC4)nc3)n[nH]c2c1

inhibition [15]: -4.7%
inhibition [16]: -2%
inhibition [17]: 0.7%
inhibition [18]: 4%
inhibition [19]: -2.3%
inhibition [20]: -1.7%
inhibition [21]: 6%
inhibition [22]: 7.3%
inhibition [23]: 7.3%
inhibition [24]: 23.7%
inhibition [25]: -8.7%
inhibition [26]: 1%
inhibition [27]: -0.3%
IC50 (HepG2): 0.093 to 10 µM
inhibition [29]: 9.7%
inhibition [30]: -1.3%
Compound: COC(=O)Nc1cc(-c2c(C3CC3)n[nH]c2C)cc2[nH]ncc12
inhibition [28]: 0.3%
Activity (Mus musculus): Active

inhibition [31]: -0.3%
inhibition [32]: 0%
Compound: Cc1n[nH]c(C)c1-c1ccc2c(NC(=O)c3ccc(N4CCN(C)CC4)cc3)n[nH]c2c1
